The record followed here is ChEMBL document CHEMBL1671814, “Discovery of a 3-pyridylacetic acid derivative (TAK-100) as a potent, selective and orally active dipeptidyl peptidase IV (DPP-4) inhibitor” (J Med Chem, 2011).

The target of data set [1] is Dipeptidyl peptidase 8 (Homo sapiens, UniProt Q6V1X1). The data set can be described thus: Inhibition of FLAG-tagged human DPP8 expressed in human 293F cells after 90 mins. Format: cell-based.
For data set [2], the target named is Dipeptidyl peptidase 2 (Rattus norvegicus, UniProt Q9EPB1). The data set is described as follows: Inhibition of rat kidney DPP2 after 60 mins. Put shortly:
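Rat kidney DPP-2, partially purified, preincubated with compound (DMSO) for 20 min at room temperature in […] buffer pH 5.5. Reaction started with H-Lys-Ala-pNA, added at 1 mmol/L, and run 60 min at 37 °C. A405 read at start and end against substrate-only and no-compound wells. IC50 from concentration-response curves, mean with 95% CI (n = 3).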

Data set [3] has as its target Dipeptidyl peptidase 9 (Homo sapiens, UniProt Q86TI2). The data set can be described thus: Inhibition of FLAG-tagged human DPP9 expressed in human 293F cells after 90 mins. It counts as cell-based.
The test system of data set [4] is Rattus norvegicus. The data set can be described thus: Antidiabetic activity in po dosed fatty Wistar rat assessed as reduction of blood glucose excursion administered 60 mins before glucose challenge by oral glucose tolerance test. Format: functional, organism-based. Put shortly:
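Female Wistar fatty rats, 13 weeks old, fasted overnight and grouped by plasma glucose and body weight (n = 6). Oral vehicle (0.5% methylcellulose) or 0.03, 0.1, 0.3 and 1 mg/kg as free base of the monohydrate. Oral glucose 1 g/kg given 1 h later. Tail-vein blood taken at 0, 10, 30 and 60 min. Plasma glucose measured enzymatically and insulin by ELISA.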

Data set [5] can be described thus: Metabolic stability in human liver microsomes assessed as compound remaining at 1 uM after 20 mins relative to basal level. Format: ADME, Microsome. The settings on record: read-out: Stability. Put shortly:
(§1)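 Rat, dog or human hepatic microsomes ([…] final) mixed on ice with 1 μmol/L compound. Reaction started with NADPH and run 20 min at 37 °C, then stopped with ice-cold acetonitrile. Zero-time controls stopped before compound addition. Supernatant analysed by HPLC-UV. Result given as % remaining.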
On the technique in general: Liver microsomes are a subcellular fraction often used to study metabolism.

Data set [6] in a line: Half life in dog at 1 mg/kg, po. Format: ADME, organism-based, Canis lupus familiaris. Further details: dose 1 mg/kg, route oral. The settings on record: in vivo. The gist of the method: (§2)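 Single doses to rats (n = 3) and dogs (n = 4), intravenous 0.1 mg/kg and oral 1.0 mg/kg. Plasma obtained from serial blood samples and deproteinized with acetonitrile containing an internal standard. Supernatant diluted with 0.01 mol/L ammonium acetate. Drug quantified by LC/MS/MS. Values given as mean ± deviation.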

The nature of data set [7]: Half life in rat at 1 mg/kg, po. Further details: dose 1 mg/kg, route oral. To be noted: in vivo. It counts as ADME, organism-based. The gist of the method: as §2
Data set [8] can be described thus: Bioavailability in dog at 0.1 mg/kg, iv and 1 mg/kg, po. To be noted: in vivo. Format: ADME, organism-based, Canis lupus familiaris. The gist of the method: as §2
A short description of data set [9]: Bioavailability in rat at 0.1 mg/kg, iv and 1 mg/kg, po. It counts as ADME, organism-based. To be noted: in vivo. The gist of the method:
as §2

Data set [10] can be described thus: Metabolic stability in rat liver microsomes assessed as compound remaining at 1 uM after 20 mins relative to basal level. It counts as ADME, Microsome. To be noted: read-out: Stability. Put shortly: as §1
The nature of data set [11]: Solubility of the compound at pH 1.2 after 2 hrs. Format: physicochemical. The settings on record: buffer. Put shortly: (§3)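 Thermodynamic solubility in Japanese Pharmacopoeia 15th ed. first fluid (pH 1.2) or second fluid (pH 6.8), incubated 2 h at 37 °C. Precipitate removed by filtration and filtrate quantified by HPLC.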
Data set [12] can be described thus: Metabolic stability in dog liver microsomes assessed as compound remaining at 1 uM after 20 mins relative to basal level. It counts as ADME, Canis lupus familiaris, Microsome. To be noted: read-out: Stability. The gist of the method: as §1
Data set [13] can be described thus: Solubility of the compound at pH 6.8 after 2 hrs. Format: physicochemical. The settings on record: buffer. Put shortly: as §3
The species named for data set [14] is Canis familiaris. The settings on record: Canis lupus familiaris; Plasma; 0.5 mg/kg.

Activity calls are given as the source filed them. No cut-off for these calls is given here.

Chain of Dipeptidyl peptidase 2 (Q9EPB1 whole entry): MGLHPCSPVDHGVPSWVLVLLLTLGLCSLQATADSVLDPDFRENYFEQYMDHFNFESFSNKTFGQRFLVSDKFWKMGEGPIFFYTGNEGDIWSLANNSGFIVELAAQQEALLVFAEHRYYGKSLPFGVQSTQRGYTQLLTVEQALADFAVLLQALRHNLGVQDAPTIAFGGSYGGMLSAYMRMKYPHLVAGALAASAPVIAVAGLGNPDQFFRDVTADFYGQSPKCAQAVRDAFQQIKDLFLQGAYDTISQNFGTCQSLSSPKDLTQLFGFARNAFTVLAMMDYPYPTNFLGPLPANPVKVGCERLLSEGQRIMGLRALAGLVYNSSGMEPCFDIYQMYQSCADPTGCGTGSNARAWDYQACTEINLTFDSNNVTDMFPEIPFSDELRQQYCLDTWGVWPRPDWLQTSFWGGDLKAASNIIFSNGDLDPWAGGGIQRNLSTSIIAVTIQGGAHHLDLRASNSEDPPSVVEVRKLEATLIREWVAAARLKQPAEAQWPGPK
Chain of Dipeptidyl peptidase 9 (Q86TI2 whole entry): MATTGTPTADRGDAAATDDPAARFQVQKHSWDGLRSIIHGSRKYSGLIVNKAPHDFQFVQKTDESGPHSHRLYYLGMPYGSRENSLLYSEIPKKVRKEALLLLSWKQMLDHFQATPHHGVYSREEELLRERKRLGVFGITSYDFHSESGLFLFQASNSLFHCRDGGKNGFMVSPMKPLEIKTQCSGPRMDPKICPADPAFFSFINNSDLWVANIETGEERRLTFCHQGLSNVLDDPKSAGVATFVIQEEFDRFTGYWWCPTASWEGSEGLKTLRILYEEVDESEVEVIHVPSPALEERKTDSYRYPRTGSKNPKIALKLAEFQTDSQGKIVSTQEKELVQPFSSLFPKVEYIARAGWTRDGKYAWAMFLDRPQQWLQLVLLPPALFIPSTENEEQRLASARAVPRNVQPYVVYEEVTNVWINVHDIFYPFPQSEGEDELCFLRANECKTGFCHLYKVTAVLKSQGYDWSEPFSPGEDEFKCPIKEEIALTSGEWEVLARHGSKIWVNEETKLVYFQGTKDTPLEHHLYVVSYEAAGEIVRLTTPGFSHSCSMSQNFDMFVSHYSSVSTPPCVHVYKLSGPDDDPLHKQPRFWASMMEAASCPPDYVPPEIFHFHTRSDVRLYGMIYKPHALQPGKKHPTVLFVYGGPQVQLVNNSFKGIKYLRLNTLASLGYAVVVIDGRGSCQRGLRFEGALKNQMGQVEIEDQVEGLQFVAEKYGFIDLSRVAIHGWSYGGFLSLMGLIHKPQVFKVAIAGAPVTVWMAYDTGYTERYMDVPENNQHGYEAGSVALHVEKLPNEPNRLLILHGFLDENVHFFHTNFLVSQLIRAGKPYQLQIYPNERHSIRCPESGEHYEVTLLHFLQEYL
Chain of Dipeptidyl peptidase 8 (Q6V1X1 whole entry): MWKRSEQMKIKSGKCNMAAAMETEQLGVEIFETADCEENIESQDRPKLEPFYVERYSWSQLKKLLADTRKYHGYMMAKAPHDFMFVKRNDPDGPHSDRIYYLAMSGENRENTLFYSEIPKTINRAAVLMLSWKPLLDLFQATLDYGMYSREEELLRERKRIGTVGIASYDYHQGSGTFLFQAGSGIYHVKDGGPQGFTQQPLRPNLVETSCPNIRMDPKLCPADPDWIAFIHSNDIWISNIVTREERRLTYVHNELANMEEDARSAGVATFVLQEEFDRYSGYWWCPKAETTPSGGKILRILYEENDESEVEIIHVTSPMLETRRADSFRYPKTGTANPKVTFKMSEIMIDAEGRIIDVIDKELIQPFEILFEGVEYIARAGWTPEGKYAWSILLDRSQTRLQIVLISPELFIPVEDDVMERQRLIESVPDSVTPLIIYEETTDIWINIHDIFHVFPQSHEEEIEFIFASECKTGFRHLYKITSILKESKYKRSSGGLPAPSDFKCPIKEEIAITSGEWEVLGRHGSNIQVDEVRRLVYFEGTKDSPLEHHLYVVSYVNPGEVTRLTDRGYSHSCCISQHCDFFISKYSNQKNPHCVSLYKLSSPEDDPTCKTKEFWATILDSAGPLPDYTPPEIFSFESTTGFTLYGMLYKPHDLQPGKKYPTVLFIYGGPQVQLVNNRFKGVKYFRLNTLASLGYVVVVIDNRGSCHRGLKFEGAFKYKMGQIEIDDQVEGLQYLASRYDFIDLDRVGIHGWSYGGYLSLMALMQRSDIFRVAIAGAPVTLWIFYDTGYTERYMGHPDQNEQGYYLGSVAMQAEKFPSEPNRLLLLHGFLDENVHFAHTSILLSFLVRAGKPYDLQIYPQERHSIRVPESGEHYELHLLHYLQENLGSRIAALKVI

In general, IC50 refers to the concentration that inhibits the measured activity by half. A high value points to weaker potency. Regarding `Cc1ccc(-c2c(CCC(=O)O)c(C)nc(CC(C)C)c2CN)cc1`, the IC50 in [1] was greater than 30 µM; in data set [2] it was 1.1 µM; in data set [3], greater than 30 µM.

For the molecule `Cc1ccc(-c2c(CC(=O)O)c(C)nc(CC(C)(C)C)c2CN)cc1`, the IC50 in data set [1] and in data set [3] was greater than 100 µM throughout.

Molecule `Cc1ccc(-c2c(CN)c(CC(C)(C)C)nc(C)c2C(=O)O)cc1` came in with an IC50 in data set [2] of 10 µM.

In the case of `CCCCc1nc(C)c(C(=O)O)c(-c2ccc(C)cc2)c1CN`, the midpoint of inhibition in data set [2], the IC50, lay at 11 µM.

In data set [2], `Cc1ccc(-c2c(CN)c(CC(C)(C)C)nc(C(C)C)c2C(=O)O)cc1` yielded an IC50 of 1.6 µM.

Usually half-life stands for the time in which the quantity being followed falls by half. Lower therefore signals fast loss. A word on the bioavailability: it is dose-corrected exposure relative to a reference, in per cent. Low readings indicate little systemic uptake, high ones much systemic uptake. In general, solubility refers to the dissolved amount per volume that the medium holds. A lower solubility goes with little dissolved substance. `CCc1nc(CC(C)(C)C)c(CN)c(-c2ccc(C)cc2)c1CC(=O)O.O`: in data set [4], the Activity result is “Dose-dependent effect”. The IC50 in data set [1] and in data set [2] was greater than 100 µM each time. Further, the remaining at 20 min, 1 µM came to 100% in [5], 100% in [10] and 96.8% in data set [12]. In addition, the half-life in [6] was 298 min; in data set [7], 344 min. Besides, the bioavailability amounted to 88% in data set [8] and 53.3% in [9]. Moreover, the solubility at 2 h is greater than 1000 µg/mL in data set [11] and 930 µg/mL in data set [13]. Also, the inhibition entry in [14] was “Active”.

`CCc1nc(CC(C)(C)C)c(CN)c(-c2ccc(C)cc2)c1C(=O)O` yielded an IC50 in data set [2] of 4 µM.

Turning to `Cc1ccc(-c2c(CC(=O)O)c(C)nc(CC(C)C)c2CN)cc1`, the values for the IC50 in data set [1], in data set [2] and in data set [3] were greater than 30 µM, 50 µM and greater than 30 µM, respectively.

Regarding `Cc1ccc(-c2c(CN)c(CC(C)C)nc(C)c2C(=O)O)cc1`, the 50% inhibitory concentration (IC50) in data set [2] is 5.6 µM.

For the molecule `Cc1ccc(-c2c(CN)c(CC(C)(C)C)nc(Cc3ccccc3)c2C(=O)O)cc1`, in data set [2], the midpoint of inhibition, the IC50, lay at 0.25 µM.

As for `CCCc1nc(CC(C)(C)C)c(CN)c(-c2ccc(C)cc2)c1C(=O)O`, in [2], the midpoint of inhibition, the IC50, lay at 2 µM.

Regarding `Cc1ccc(-c2c(CN)c(CC(C)(C)C)nc(CC(C)C)c2C(=O)O)cc1`, the IC50 in [2] was determined as 1.5 µM.
